From publication PMC6542277 (Journal of medicinal chemistry, 2018)
One block for each molecule: values may come before it. Where a SMILES comes first, the peptide text is derived from it. Bridges are numbered along the chain shown (N, C = ends). Roman numbers before positions name the chains, in order. [ ]: non-standard residue; d: D form. The star is where a group is joined. X1 = CN1C(=CC=CC=CC2=[N+](CCCCCC(=O)*)c3ccc4ccccc4c3C2(C)C)C(C)(C)c2c1ccc1ccccc21; AEEEA = NCCOCCOCCOCC(=O)O

Tests used:
[1] = In vivo whole-body NIR fluorescence imaging; conditions: mouse, in vivo, iv, 300 uM, 150 uL
[2] = tested on: OE33 human esophageal adenocarcinoma cells; test: Confocal microscopy binding validation; type: cell-based
In short: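 OE33 cells, kept in RPMI 1640 with 10% FBS and penicillin/streptomycin at 37°C, 5% CO2, grown to ~70% confluence on coverslips. Cells were blocked with 2% BSA/PBS for 30 min, given Cy5.5-labelled peptides, washed 3×, fixed in ice-cold 4% PFA for 10 min and mounted with DAPI. Confocal intensities were quantified from 3 independent images.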

OE33 cells [3] = test: Apparent association time constant by flow cytometry; type: binding, human; conditions: 1 μM peptide, 4°C
In short: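 OE33 cells grown to ~80% confluence, detached with PBS-based dissociation buffer, then held with 1 μM labelled heterodimer at 4°C for periods of 0–60 min. Cells were centrifuged, washed in cold PBS and fixed in 4% PFA before flow cytometry. Median fluorescence was ratioed to peptide-free cells, and k was fitted to y(t) = Imax[1−exp(−kt)].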

ErbB2 = ErbB2 (Homo sapiens, UniProt P04626); test: siRNA knockdown of ErbB2, confocal binding; type: cell-based; conditions: confocal microscopy; mean of 5 cells from 3 images; P=7.8×10^−3
ErbB2, sequence (P04626 23-1255): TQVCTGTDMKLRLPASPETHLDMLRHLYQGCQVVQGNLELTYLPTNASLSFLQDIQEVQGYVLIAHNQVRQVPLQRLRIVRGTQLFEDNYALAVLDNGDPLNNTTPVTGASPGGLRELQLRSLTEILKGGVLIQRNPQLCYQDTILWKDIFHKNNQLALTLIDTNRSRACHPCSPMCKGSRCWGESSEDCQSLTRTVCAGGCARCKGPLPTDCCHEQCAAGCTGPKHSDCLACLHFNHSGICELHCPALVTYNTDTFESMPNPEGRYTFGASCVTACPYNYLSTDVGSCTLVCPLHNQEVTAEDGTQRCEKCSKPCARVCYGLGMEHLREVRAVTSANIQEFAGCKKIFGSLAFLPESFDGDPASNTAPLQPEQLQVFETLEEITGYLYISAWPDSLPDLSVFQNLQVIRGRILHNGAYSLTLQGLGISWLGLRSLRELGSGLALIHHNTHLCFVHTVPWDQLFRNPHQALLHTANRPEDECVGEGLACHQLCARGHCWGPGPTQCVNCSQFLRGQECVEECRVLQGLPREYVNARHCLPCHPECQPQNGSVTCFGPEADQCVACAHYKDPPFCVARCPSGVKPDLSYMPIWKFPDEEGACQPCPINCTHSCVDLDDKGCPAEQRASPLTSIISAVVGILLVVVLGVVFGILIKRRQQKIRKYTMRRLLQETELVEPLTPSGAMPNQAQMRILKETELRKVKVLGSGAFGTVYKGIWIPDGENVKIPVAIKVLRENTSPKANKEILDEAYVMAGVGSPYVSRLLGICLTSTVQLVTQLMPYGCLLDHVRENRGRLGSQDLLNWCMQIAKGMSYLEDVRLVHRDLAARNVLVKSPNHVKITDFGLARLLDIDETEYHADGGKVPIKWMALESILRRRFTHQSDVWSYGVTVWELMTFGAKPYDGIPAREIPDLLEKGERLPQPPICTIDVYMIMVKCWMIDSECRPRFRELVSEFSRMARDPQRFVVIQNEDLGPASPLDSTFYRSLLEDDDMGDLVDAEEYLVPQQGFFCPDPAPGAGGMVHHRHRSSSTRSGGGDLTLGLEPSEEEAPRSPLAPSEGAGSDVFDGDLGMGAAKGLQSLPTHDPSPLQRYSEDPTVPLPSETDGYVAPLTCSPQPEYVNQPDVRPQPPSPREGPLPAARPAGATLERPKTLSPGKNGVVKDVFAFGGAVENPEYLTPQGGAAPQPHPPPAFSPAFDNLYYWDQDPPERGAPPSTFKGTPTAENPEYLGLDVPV

EGFR = EGFR (Homo sapiens, UniProt P00533); test: siRNA knockdown of EGFR, confocal binding; type: cell-based; conditions: confocal microscopy; mean of 5 cells from 3 images; P=3.6×10^−4
EGFR, sequence (P00533 25-1210): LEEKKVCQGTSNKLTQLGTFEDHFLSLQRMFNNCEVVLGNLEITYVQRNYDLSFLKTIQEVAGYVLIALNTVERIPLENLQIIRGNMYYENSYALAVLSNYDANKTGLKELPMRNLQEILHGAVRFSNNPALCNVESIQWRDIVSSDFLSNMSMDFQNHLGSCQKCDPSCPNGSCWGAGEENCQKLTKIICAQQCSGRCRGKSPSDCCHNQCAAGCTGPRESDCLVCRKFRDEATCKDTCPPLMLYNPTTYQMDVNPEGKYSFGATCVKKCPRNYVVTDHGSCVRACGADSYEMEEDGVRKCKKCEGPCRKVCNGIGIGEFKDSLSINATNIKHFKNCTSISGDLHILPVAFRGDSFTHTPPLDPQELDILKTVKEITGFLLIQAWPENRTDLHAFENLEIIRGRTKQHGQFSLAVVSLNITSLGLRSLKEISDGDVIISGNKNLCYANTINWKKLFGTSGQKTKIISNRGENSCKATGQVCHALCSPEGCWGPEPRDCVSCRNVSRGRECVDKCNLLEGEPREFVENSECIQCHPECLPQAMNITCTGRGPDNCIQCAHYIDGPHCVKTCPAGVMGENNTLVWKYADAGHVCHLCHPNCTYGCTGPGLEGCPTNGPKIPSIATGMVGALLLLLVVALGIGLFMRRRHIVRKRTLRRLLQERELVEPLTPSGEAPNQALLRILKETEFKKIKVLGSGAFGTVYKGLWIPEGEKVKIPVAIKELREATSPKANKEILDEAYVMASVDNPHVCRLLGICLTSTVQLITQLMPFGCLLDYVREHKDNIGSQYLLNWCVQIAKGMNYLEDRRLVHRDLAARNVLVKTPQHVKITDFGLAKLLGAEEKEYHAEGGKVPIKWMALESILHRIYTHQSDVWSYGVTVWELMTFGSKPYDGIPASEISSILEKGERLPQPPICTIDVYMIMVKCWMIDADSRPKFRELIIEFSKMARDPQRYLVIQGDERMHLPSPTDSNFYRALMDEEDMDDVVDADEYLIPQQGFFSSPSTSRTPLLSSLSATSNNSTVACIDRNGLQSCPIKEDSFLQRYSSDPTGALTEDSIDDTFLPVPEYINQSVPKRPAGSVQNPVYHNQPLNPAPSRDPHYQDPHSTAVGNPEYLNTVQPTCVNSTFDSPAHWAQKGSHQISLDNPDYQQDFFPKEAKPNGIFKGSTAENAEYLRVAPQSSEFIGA

[4] = tested on: Barrett's neoplasia (HGD and EAC); test: Binding to human esophageal specimens ex vivo, confocal microscopy; conditions: for AUC of ROC curve: human FFPE esophageal specimens ex vivo, HGD and EAC versus SQ and BE
In short: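 Archived FFPE human esophagus cut at 10 μm, deparaffinized, rehydrated, then given two-step acidic plus protease antigen retrieval. Sections were blocked with protein serum for 10 min, stained with 0.5 μM heterodimer for 10 min in the dark at RT, then anti-EGFR and anti-ErbB2 antibodies with secondaries. Mean intensity came from three 20×20 μm2 epithelial boxes, avoiding saturated regions. SQ/BE/HGD/EAC groups (n = 31, 8, 23, 12) compared by unpaired t test and one-way ANOVA.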

OE33 xenograft tumors [5] = test: In vivo whole-body NIR fluorescence imaging; conditions: nude mice, OE33 xenograft, 300 μM in 150 μL PBS via tail vein, NIR fluorescence
OE33 cells [6] = test: Apparent dissociation constant by flow cytometry; type: binding, human; conditions: from kd on OE33 cells
In short: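 Labelled heterodimer serially diluted in PBS (0, 10, 25, 50, 100, 200 nM) and incubated with OE33 cells at 4°C for 1 h, then washed in cold PBS. Mean fluorescence was read by flow cytometry. kd = 1/ka came from a least-squares fit to I = (I0 + Imax·ka[X])/(I0 + ka[X]), where I0 is the no-peptide intensity and Imax the saturation intensity.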

[7] = Acute toxicity on histology; type: in vivo, mouse; conditions: nude mice after systemic injection of 300 μM, 150 μL PBS
SKBr3 cells = test: Internalization, confocal images over time; type: cell-based, human
OE33 xenograft tumors [8] = test: Biodistribution, ex vivo organ fluorescence; design: species or system mouse; conditions: nude mice, 300 μM in 150 μL PBS, 2 hours
Hydrophilicity = type: physicochemical; conditions: triethyleneglycol linker (E3); method not given
[9] = Stability in PBS containing 0.1% BSA; type: physicochemical; conditions: 0.01 mol/L PBS, pH 7.4, 37°C, HPLC at 0.5, 2, 6 and 12 hours
[10] = tested on: EGFR/ErbB2 signaling (p-EGFR, p-ErbB2, p-AKT, p-ERK) in SKBr3 cells; test: Effect on cell signaling, Western blot; type: cell-based, human
[11] = Enzymatic stability in mouse serum; type: in vitro ADME; conditions: 30 μM in mouse serum, 37°C, at 2 hour; HPLC of supernatant after centrifugation
In short: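 Samples taken at 0.5, 1.0, 1.5 and 2 h of serum incubation at 37°C were centrifuged at 14,000 rpm. 20 μL of supernatant was analysed by HPLC.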

[12] = human esophageal specimens ex vivo, confocal microscopy, 0.5 μM, 10 min, RT

Molecule: C[C@H](NC(=O)CNC(=O)CNC(=O)CN)C(=O)NCC(=O)NCC(=O)NCC(=O)NCCCC[C@H](NC(=O)CNC(=O)CNC(=O)CNC(=O)[C@H](C)NC(=O)CNC(=O)CNC(=O)CN)C(=O)N[C@@H](CCCCNC(=O)CCCCC[N+]1=C(C=CC=CC=C2N(C)c3ccc4ccccc4c3C2(C)C)C(C)(C)c2c1ccc1ccccc21)C(N)=O [(GGGAGGG)2KK-Cy5.5, reference compound] (I: H-GGGAGGGKK(X1)-NH2 / II: H-GGGAGGG; amide I:8-II:C)
tissue to tissue ratio at 2 h [1]: 1.43 ± 0.28

Molecule: CN1C(=CC=CC=CC2=[N+](CCCCCC(=O)NCCCC[C@H](NC(=O)[C@H](CCCCNC(=O)COCCOCCOCCNC(=O)[C@H](Cc3ccccc3)NC(=O)[C@H](CCCNC(=N)N)NC(=O)[C@@H]3CCCN3C(=O)[C@H](CC(N)=O)NC(=O)[C@@H]3CCCN3C(=O)[C@H](CO)NC(=O)[C@@H](N)CCCCN)NC(=O)COCCOCCOCCNC(=O)[C@H](CCC(=O)O)NC(=O)[C@H](CCCNC(=N)N)NC(=O)[C@@H]3CCCN3C(=O)[C@H](CCCCN)NC(=O)[C@H](Cc3c[nH]cn3)NC(=O)[C@H](CCCNC(=N)N)NC(=O)[C@@H](N)CCC(N)=O)C(N)=O)c3ccc4ccccc4c3C2(C)C)C(C)(C)c2c1ccc1ccccc21 [QRH*-KSP*-E3-Cy5.5] (I: H-QRHKPRE[AEEEA]KK(X1)-NH2 / II: H-KSPNPRF[AEEEA]; amide I:9-II:C; N-terminus and C-terminus assumed)
binding to surface of OE33 cells ([2]; 1 μM, 30 min, 4°C): strong binding
fluorescence intensity compared with either monomer alone ([2]; binding to OE33 cells): 3 fold
association time (printed in brackets after k) (OE33 cells [3]): 4.5 min
fluorescence intensity, siCL (control) versus siErbB2 (knockdown) SKBr3 cells (ErbB2): significantly greater intensity
fluorescence intensity, siCL (control) versus siEGFR (knockdown) SKBr3 cells (EGFR): significantly greater intensity
AUC of ROC curve [4]: 0.95
fluorescence intensity with SQ and BE [4, 12]: minimal fluorescence intensity
fluorescence signal with HGD and EAC [4, 12]: increased signal
tissue to tissue ratio at 2 h [1]: 2.39 ± 0.52
time at which signal returns to baseline (systemic clearance) (OE33 xenograft tumors [5]): ~ 24 hours
affinity compared with either monomer alone (OE33 cells [6]): 2 fold
acute toxicity on histology (H&E) [7]: no evidence of acute toxicity
time at which internalization begins (SKBr3 cells): 8 min
time at which internalization reaches near completion (SKBr3 cells): 40 min
uptake in kidney (OE33 xenograft tumors [8]; supports renal clearance): High uptake
uptake in tumor relative to muscle (OE33 xenograft tumors [8]; OE33 xenograft, n = 6): 3 fold
hydrophilicity (Hydrophilicity): good hydrophilicity
degradation in PBS containing 0.1% BSA [9]: No noticeable degradation
downstream change in AKT (p-AKT) and ERK (p-ERK) ([10]; heterodimer at 1, 5 and 20 μM): no downstream change
phosphorylation of EGFR (p-EGFR) or ErbB2 (p-ErbB2) ([10]; heterodimer at 1, 5 and 20 μM): no change
area of new formed peak (may arise from degradation) [11]: about 20%

Molecule: CS(=O)(=O)CCNCc1ccc(-c2ccc3ncnc(Nc4ccc(OCc5cccc(F)c5)c(Cl)c4)c3c2)o1 [lapatinib, reference compound]
expression of p-ErbB2, p-AKT and p-ERK ([10]; lapatinib 100 nM): reduced expression

Molecule: EGF: endogenous ligand for EGFR, positive control
phosphorylation of AKT (p-AKT) and ERK (p-ERK), positive control ([10]; EGF 100 ng/mL): strong phosphorylation activity

AUC of ROC curve [4]: 0.91
Molecule: KSPNPRF [KSP*-Cy5.5]

AUC of ROC curve [4]: 0.79
Molecule: QRHKPRE [QRH*-Cy5.5]
